Results on eight compounds are retold here after ChEMBL document CHEMBL1155640, “Guaiane dimers and germacranolide from Artemisia caruifolia” (J Nat Prod, 2000).

Active and inactive are the calls of the source. No cut-off for these calls is given here.

Experiment [1] addresses Protease (Human immunodeficiency virus 1) (UniProt Q9YQ12). Description: Inhibition of HIV1 protease at 100 ug/mL. The gist of the method: (§1)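 Commercial HIV protease assay kit, with inhibition calculated by a previously reported method. Compounds were screened at 100 µg/mL. IC50 was taken from concentration-dependent inhibition. Acetyl pepstatin served as positive control.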

Experiment [2] concerns Human immunodeficiency virus 1. Description: Antiviral activity against HIV1 in human MT4 cells assessed as inhibition of viral-induced cytopathic effect at 250 ug/mL. Format: functional, organism-based. On the technique in general: Cytopathic effects are the visible damage that an infection or toxin causes in cultured cells.
The target in another experiment is Protease (Human immunodeficiency virus 1, UniProt Q9YQ12). Description: Inhibition of HIV1 protease. The gist of the method:
as §1

Experiment [3] concerns Human immunodeficiency virus 1. Description: Antiviral activity against HIV1 in human MT4 cells assessed as inhibition of viral-induced cytopathic effect at 500 ug/mL. Format: functional, organism-based.

Protease (Human immunodeficiency virus 1), sequence (Q9YQ12 as listed by the source): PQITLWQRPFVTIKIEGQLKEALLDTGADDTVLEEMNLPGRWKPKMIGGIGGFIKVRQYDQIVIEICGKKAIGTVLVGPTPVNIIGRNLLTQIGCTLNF
Protease, sequence (Q9YQ12 whole entry): as the sequence (Q9YQ12 as listed by the source) above

With `CC1=C[C@H]2[C@H]3[C@H](C(C)=C4[C@H]5OC(=O)[C@@H](C)[C@@H]5CC[C@](C)(O)[C@@H]43)[C@@]13[C@@H]2[C@@](C)(O)CC[C@H]1[C@H](C)C(=O)O[C@@H]13`, the inhibition (in general, the drop in the measured response relative to a control, in per cent) in experiment [1] amounted to 22%. Besides, the outcome in experiment [2] was Active.
Take `C[C@@H]1C(=O)O[C@@H]2C3=C([C@H]4C(=O)[C@]3(C)[C@@H]3[C@H](O)C5=C([C@H]6OC(=O)[C@@H](C)[C@@H]6CC[C@]5(C)O)[C@@]43C)[C@@](C)(O)CC[C@@H]12`: the inhibition in experiment [1] came out at 22%.
The same measure, in the same setting: then `C/C1=C/[C@H]2OC(=O)[C@H](C)[C@H]2CC[C@]2(C)O[C@H]1C[C@H]2O`, with 22%; and `CC1=C2[C@H]3OC(=O)[C@H](C)[C@@H]3CC[C@@](C)(O)[C@@H]2[C@H]2[C@H]3C[C@]4(C)O[C@@]5(C)CC[C@H]6[C@H](C)C(=O)O[C@@H]6[C@@]4([C@@H]35)[C@@H]12`, with 22%.
On the same count and under the same terms, then `CC1=C2[C@H]3OC(=O)[C@@H](C)[C@@H]3CC[C@](C)(O)[C@@H]2[C@H]2[C@H]3C[C@]4(C)O[C@@]5(C)CC[C@H]6[C@H](C)C(=O)O[C@@H]6[C@@]4([C@@H]35)[C@@H]12`, with 22%.
On to `CC1=C2[C@H]3OC(=O)[C@@H](C)[C@@H]3CC[C@](C)(O)[C@@H]2[C@H]2[C@H]3C(=O)[C@H](C)[C@]4([C@@H]3[C@@](C)(O)CC[C@H]3[C@H](C)C(=O)O[C@@H]34)[C@@H]12` [CARUIFOLIN B], for which the concentration for half-maximal inhibition (IC50) – broadly, the concentration that inhibits the measured activity by half – at Protease was 293 µM. In experiment [1], this compound had an inhibition of 22%. Moreover, the outcome in experiment [3] was Active.
As for `C=C1[C@@H](O)[C@@H]2[C@H]3[C@H](C(C)=C4[C@H]5OC(=O)[C@@H](C)[C@@H]5CC[C@](C)(O)[C@@H]43)[C@@]13[C@@H]2[C@@](C)(O)CC[C@H]1[C@H](C)C(=O)O[C@@H]13`, the inhibition in experiment [1] was found to be 22%.
The same measure, in the same setting: then `CC1=C2[C@H]3OC(=O)[C@@H](C)[C@@H]3CC[C@](C)(O)[C@@H]2[C@H]2[C@@H]3[C@@H]4[C@]5([C@H]6OC(=O)[C@@H](C)[C@@H]6CC[C@]4(C)O[C@@]5(C)[C@H]3O)[C@@H]12`, with 22%.
